Measurements published in ChEMBL document CHEMBL1177718, “Phosphoramidate ProTides of 2'-C-methylguanosine as highly potent inhibitors of hepatitis C virus. Study of their in vitro and in vivo properties” (J Med Chem, 2010).

How the values were obtained:
Plasma = assay: Dose normalized AUC in ICR mouse plasma at 50 mg/kg, po by LC-MS/MS analysis; assay type: ADME, organism-based; parameters: dose 50 mg/kg, route oral; details: in vivo
Liver [1] = assay: AUC (0 to 6 hrs) in ICR mouse liver at 50 mg/kg, po by LC-MS/MS analysis; assay type: ADME, organism-based; parameters: time < 6 hr, dose 50 mg/kg, route oral; details: in vivo
Liver [2] = assay: AUC (0 to 24 hrs) in ICR mouse liver at 50 mg/kg, po by LC-MS/MS analysis; assay type: ADME, organism-based; parameters: time < 24 hr, dose 50 mg/kg, route oral; details: in vivo
Liver [3] = assay: Dose normalized AUC in ICR mouse liver at 50 mg/kg, po by LC-MS/MS analysis; assay type: ADME, organism-based; parameters: dose 50 mg/kg, route oral; details: in vivo
[4] = Oral bioavailability in ICR mouse at 50 mg/kg; assay type: ADME, organism-based; details: in vivo
[5] = Oral bioavailability in cynomolgus monkey at 50 mg/kg; assay type: ADME, organism-based, Macaca fascicularis; details: in vivo
[6] = Cytotoxicity against human HuH7 cells after 72 hrs by celltiter-glo assay; assay type: cell-based, Huh-7
In short: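 Replicon 1b Huh7 cells seeded 2 × 10⁴/well; after 24 h, 11 serial 2× dilutions from 100 μM (three repeats each) with no-compound control; 72 h at 37 °C, CO₂, log-phase growth; viability by CellTiter-Glo luminescence; CC₅₀ = concentration giving 50% signal.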

Hepatitis C virus = assay: Antiviral activity against HCV1b infected in human HuH7 cells assessed as inhibition of viral replication after 48 hrs by luciferase reporter gene assay; assay type: functional, organism-based, Hepacivirus hominis; details: genotype 1b, Huh-7, 48 h
In short: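 Huh7 cells carrying genotype 1b bicistronic subgenomic replicon, seeded 2 × 10⁴/well without G-418; compounds added 18-24 h later, 48 h exposure; 3× or 4× serial dilutions over 0.0001-10 μM in triplicate/quadruplicate; Renilla luciferase read-out versus untreated cells; EC₅₀ by four-parameter sigmoidal nonlinear regression; at least three independent assays.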

[7] = Cmax in ICR mouse plasma at 50 mg/kg, po by LC-MS/MS analysis; assay type: ADME, organism-based; parameters: dose 50 mg/kg, route oral
[8] = Selectivity index, […] for human HEK293 cells
[9] = Selectivity index, […] for human HEL cells
[10] = Selectivity index, […] for human HepG2 cells
[11] = Selectivity index, […] for human CEM cells; parameters: species or system CCRF-CEM
[12] = Selectivity index, […] for human MT4 cells
[13] = Selectivity index, […] for human HuH7 cells; parameters: species or system Huh-7
[14] = Metabolic stability in mouse plasma assessed as compound remaining at 1 ug/ml after 4 hrs; assay type: ADME, cell-free; details: read-out: Stability
[15] = Metabolic stability in rat plasma assessed as compound remaining at 1 ug/ml after 4 hrs; assay type: ADME, cell-free; details: read-out: Stability
In short: (§1)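 Duplicate incubations; compound at final 1 μg/mL in plasma preincubated and kept at […]; samples taken at 30 or 240 min, quenched with ice-cold acetonitrile, centrifuged, supernatant diluted with water; parent quantified by LC-MS/MS (Polar-RP column, formic acid water/acetonitrile gradient, positive ion mode); % remaining reported.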

[16] = Metabolic stability in dog plasma assessed as compound remaining at 1 ug/ml after 4 hrs; assay type: ADME, cell-free, Canis lupus familiaris; details: read-out: Stability; in short: as §1
[17] = Metabolic stability in cynomolgus monkey plasma assessed as compound remaining at 1 ug/ml after 4 hrs; assay type: ADME, cell-free, Macaca fascicularis; details: read-out: Stability; in short: as §1
[18] = Metabolic stability in mouse plasma assessed as compound remaining at 1 ug/ml after 30 mins; assay type: ADME, cell-free; details: read-out: Stability
[19] = Metabolic stability in rat plasma assessed as compound remaining at 1 ug/ml after 30 mins; assay type: ADME, cell-free; details: read-out: Stability; in short: as §1
[20] = Metabolic stability in dog plasma assessed as compound remaining at 1 ug/ml after 30 mins; assay type: ADME, cell-free, Canis lupus familiaris; details: read-out: Stability; in short: as §1
[21] = Metabolic stability in cynomolgus monkey plasma assessed as compound remaining at 1 ug/ml after 30 mins; assay type: ADME, cell-free, Macaca fascicularis; details: read-out: Stability; in short: as §1
[22] = Cytotoxicity against human Caco-2 cells after 72 hrs by celltiter-glo assay; assay type: cell-based
In short: (§2)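 Cells kept in log phase of growth throughout the cytotoxicity experiments.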

[23] = Cytotoxicity against rat IEC6 cells after 72 hrs by celltiter-glo assay; assay type: cell-based; in short: as §2
[24] = Cytotoxicity against human HEK293 cells after 72 hrs by celltiter-glo assay; assay type: cell-based; in short: as §2
[25] = Cytotoxicity against human HepG2 cells after 72 hrs by celltiter-glo assay; assay type: cell-based; in short: as §2
[26] = Cytotoxicity against human MT4 cells after 72 hrs by celltiter-glo assay; assay type: cell-based; in short: as §2
[27] = Cytotoxicity against human HEL cells after 72 hrs by celltiter-glo assay; assay type: cell-based; in short: as §2
[28] = Cytotoxicity against human CEM cells after 72 hrs by celltiter-glo assay; assay type: cell-based, CCRF-CEM; in short: as §2
[29] = Selectivity index, […] for human Caco-2 cells
[30] = Selectivity index, […] for rat IEC-6 cells
Homo sapiens [31] = organism: Homo sapiens; assay: Metabolic stability in human plasma assessed as compound remaining at 1 ug/ml after 4 hrs
Homo sapiens [32] = organism: Homo sapiens; assay: Metabolic stability in human plasma assessed as compound remaining at 1 ug/ml after 30 mins

## C[C@@]1(O)[C@H](O)[C@@H](CO)O[C@H]1n1cnc2c(=O)[nH]c(N)nc21 [2'-B-METHYL-GUANOSINE]
Plasma
  AUC: 411 ng·h/mL
Liver [1]
  AUC: 16510 ng·h/g
Liver [2]
  AUC: 36868 ng·h/g
Liver [3]
  AUC: 737 ng·h/g
[4]
  bioavailability: 85%
[5]
  bioavailability: 10%
[6]
  CC50 at 72 h: > 100 µM
Hepatitis C virus
  EC50: 3.5 µM
[7]
  Cmax: 5200 ng/mL

## C[C@H](NP(=O)(OC[C@H]1O[C@@H](n2cnc3c(=O)[nH]c(N)nc32)[C@](C)(O)[C@@H]1O)Oc1cccc2ccccc12)C(=O)O[C@@H](C)c1ccccc1 (stereo partly specified)
Plasma
  AUC: 85 ng·h/mL
Liver [1]
  AUC: 2596 ng·h/g
Liver [2]
  AUC: 5390 ng·h/g
Liver [3]
  AUC: 108 ng·h/g
[8]
  Selectivity Index: >=1000
[9]
  Selectivity Index: >=1000
[10]
  Selectivity Index: >=1000
[11]
  Selectivity Index: >=1000
[12]
  Selectivity Index: >=1000
[13]
  Selectivity Index: >=1000
[14]
  remaining at 4 h, 1 ug/ml: 0%
[15]
  remaining at 4 h, 1 ug/ml: 0%
[16]
  remaining at 4 h, 1 ug/ml: 92%
[17]
  remaining at 4 h, 1 ug/ml: 100%
[18]
  remaining at 0.5 h, 1 ug/ml: 3.1%
[19]
  remaining at 0.5 h, 1 ug/ml: 0.8%
[20]
  remaining at 0.5 h, 1 ug/ml: 97%
[21]
  remaining at 0.5 h, 1 ug/ml: 100%
[22]
  CC50 at 72 h: > 100 µM
[23]
  CC50 at 72 h: > 100 µM
[24]
  CC50 at 72 h: > 100 µM
[25]
  CC50 at 72 h: > 100 µM
[26]
  CC50 at 72 h: 87 µM
[27]
  CC50 at 72 h: > 100 µM
[28]
  CC50 at 72 h: 82 µM
[6]
  CC50 at 72 h: > 100 µM
Hepatitis C virus
  EC50: 0.08 µM
[29]
  Selectivity Index: >=1000
[30]
  Selectivity Index: >=1000
[7]
  Cmax: 1380 ng/mL
Homo sapiens [31]
  remaining at 4 h, 1 ug/ml: 99%
Homo sapiens [32]
  remaining at 0.5 h, 1 ug/ml: 100%
